For three compounds, Activity, inhibition and IC50 results are on record in ChEMBL document CHEMBL3822416, “Design, Synthesis, and Structure-Activity Relationship Study of Novel Indole-2-carboxamide Derivatives as Anti-inflammatory Agents for the Treatment of Sepsis” (J Med Chem, 2016).

Active and inactive are the calls of the source. No cut-off for these calls is given here.

The test system of data set [1] is Mus musculus. Description: Antiinflammatory activity in LPS-induced C57BL/6 mouse sepsis model assessed as decrease in pulmonary lobule structural changes at 10 mg/kg, iv administered 15 mins prior to LPS challenge measured after 6 hrs by hematoxylin and eosin staining. Type of data set: functional, organism-based. A digest of the protocol: (§1)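 Male C57BL/6 mice (18-22 g), randomized into groups. Compound at 10 mg/kg was given by tail-vein injection 15 min before LPS 20 mg/kg; controls received saline. Animals were sacrificed 6 h after LPS. Lung was fixed in 4% paraformaldehyde, paraffin-embedded, cut at 5 µm and H&E stained. A pathologist, blinded, scored alveolar congestion, hemorrhage, neutrophil infiltration and alveolar wall thickness/hyaline membrane.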

Data set [2] is filed under the species Mus musculus. Kind of data set: Acute toxicity in C57BL/6 mouse heart by hematoxylin and eosin staining-based histopathologiacal analysis. Particulars: in vivo. It is filed as organism-based.
For data set [3], the system named is Mus musculus. Kind of data set: Downregulation of COX2 mRNA level in lung of LPS-induced C57BL/6 mouse sepsis model at 10 mg/kg, iv administered 15 mins prior to LPS challenge measured after 6 hrs by RT-qPCR analysis. Type of data set: functional, organism-based. A digest of the protocol: (§2)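 Male C57BL/6 mice were given 10 mg/kg by tail-vein injection 15 min before 20 mg/kg LPS and killed after 6 h; lungs were harvested. RNA was extracted with TRIZOL and quantified by real-time quantitative PCR as relative mRNA amount.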

The test system of data set [4] is Mus musculus. Kind of data set: Antiinflammatory activity in LPS-induced C57BL/6 mouse sepsis model assessed as reduction in airspace inflammation in lung at 10 mg/kg, iv administered 15 mins prior to LPS challenge measured after 6 hrs by hematoxylin and eosin staining. It is filed as functional, organism-based. In a few lines: as §1
Data set [5] has as its system Mus musculus. Description: Downregulation of IL-33 mRNA level in lung of LPS-induced C57BL/6 mouse sepsis model at 10 mg/kg, iv administered 15 mins prior to LPS challenge measured after 6 hrs by RT-qPCR analysis. Type of data set: functional, organism-based. A digest of the protocol: as §2
(Quantitative PCR measures a nucleic acid by following its amplification.)

Data set [6] deals with Mus musculus. Description: Downregulation of IL-12 mRNA level in lung of LPS-induced C57BL/6 mouse sepsis model at 10 mg/kg, iv administered 15 mins prior to LPS challenge measured after 6 hrs by RT-qPCR analysis. Type of data set: functional, organism-based. In a few lines:
as §2

The subject of data set [7] is Mus musculus. Description: Antiinflammatory activity in LPS-induced C57BL/6 mouse sepsis model assessed as inhibition of neutrophils infiltration in lung by measuring MPO activity at 10 mg/kg, iv administered 15 mins prior to LPS challenge measured after 6 hrs in presence of O-dianisidine dihydrochloride relative to control. Type of data set: functional, organism-based. In a few lines: (§3)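 Mice were given 10 mg/kg iv 15 min before 20 mg/kg LPS or without LPS; saline served as control, and animals were killed 6 h later. Lung supernatants were incubated with 0.01% H2O2 and O-dianisidine dihydrochloride 0.167 mg/mL for 30 min, with absorbance change at 460 nm. One unit degrades 1 µmol peroxide/min at 37 °C; values are expressed as units/g lung.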

Data set [8] deals with RAW264.7. Kind of data set: Inhibition of LPS-induced TNF-alpha production in mouse RAW264.7 cells preincubated for 30 mins prior to LPS challenge measured after 24 hrs by ELISA. Type of data set: functional, cell-based. Particulars: Mus musculus, RAW264.7; read-out: IC50. A digest of the protocol:
(§4)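 RAW 264.7 cells (ATCC) were grown in DMEM with 10% FBS and penicillin/streptomycin at 37 °C, 5% CO2. Cells were seeded at 400,000/well and incubated for 24 h, pretreated with compound for 30 min, then given 0.5 µg/mL LPS for 24 h. Medium TNF-α or IL-6 was measured by ELISA and normalized to total protein of viable cell pellets.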
(In an ELISA, binding on a coated surface is turned into a signal by an enzyme label.)

The subject of data set [9] is Mus musculus. Kind of data set: Downregulation of TNF-alpha mRNA level in lung of LPS-induced C57BL/6 mouse sepsis model at 10 mg/kg, iv administered 15 mins prior to LPS challenge measured after 6 hrs by RT-qPCR analysis. Type of data set: functional, organism-based. A digest of the protocol:
as §2

The subject of data set [10] is Mus musculus. Description: Antiinflammatory activity in LPS-induced C57BL/6 mouse sepsis model assessed as suppression of TNF-alpha release in serum at 10 mg/kg, iv administered 15 mins prior to LPS challenge measured after 6 hrs relative to control. Type of data set: functional, organism-based. A digest of the protocol:
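Male C57BL/6 mice, 18-22 g, were injected via tail vein with 10 mg/kg 15 min before 20 mg/kg LPS; controls received saline. Blood was taken with a heparinized syringe 6 h after LPS under anesthesia. Serum TNF-α was measured by ELISA (pg/mL).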

In data set [11] the test system is Mus musculus. Description: Downregulation of IL-1beta mRNA level in lung of LPS-induced C57BL/6 mouse sepsis model at 10 mg/kg, iv administered 15 mins prior to LPS challenge measured after 6 hrs by RT-qPCR analysis. It is filed as functional, organism-based. A digest of the protocol:
as §2

Data set [12] concerns RAW264.7. Description: Inhibition of LPS-induced IL6 production in mouse RAW264.7 cells preincubated for 30 mins prior to LPS challenge measured after 24 hrs by ELISA. Particulars: Mus musculus, RAW264.7; read-out: IC50. It is filed as functional, cell-based. A digest of the protocol:
as §4

Data set [13] has as its system Mus musculus. Kind of data set: Downregulation of IL-6 mRNA level in lung of LPS-induced C57BL/6 mouse sepsis model at 10 mg/kg, iv administered 15 mins prior to LPS challenge measured after 6 hrs by RT-qPCR analysis. Type of data set: functional, organism-based. A digest of the protocol: as §2
Data set [14] has as its system Mus musculus. Kind of data set: Decrease in MPO activity in C57BL/6 mouse lung at 10 mg/kg, iv after 6 hrs in presence of O-dianisidine dihydrochloride relative to control. Type of data set: ADME, organism-based. Particulars: in vivo. In a few lines:
as §3

The species named for data set [15] is Mus musculus. Kind of data set: Acute toxicity in C57BL/6 mouse kidney by hematoxylin and eosin staining-based histopathologiacal analysis. Type of data set: organism-based. Particulars: in vivo.
The test system of data set [16] is Mus musculus. Description: Toxicity in C57BL/6 mouse assessed as change in body weight at 20 mg/kg, iv administered for 7 days measured every 24 hrs of compound dosing relative to control. The note with it: in vivo. It is filed as organism-based.
Data set [17] is filed under the species Mus musculus. Description: Acute toxicity in C57BL/6 mouse liver by hematoxylin and eosin staining-based histopathologiacal analysis. It is filed as organism-based. Particulars: in vivo.
Data set [18] has as its system Mus musculus. Kind of data set: Antiinflammatory activity in LPS-induced C57BL/6 mouse sepsis model assessed as inhibition of macrophage infiltration in lung at 10 mg/kg, iv administered 15 mins prior to LPS challenge measured after 6 hrs by F4/80 and hematoxylin-staining based microscopy. It is filed as functional, organism-based. In a few lines: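 C57BL/6 males were dosed with 10 mg/kg iv (tail vein) 15 min before 20 mg/kg LPS and sacrificed 6 h later. Paraffin lung sections had antigen retrieval by pressure cooker in 10 mM citrate pH 6.5, then H2O2, 5% BSA block, anti-F4/80 overnight at 4 °C, HRP secondary, DAB and hematoxylin counterstain. The % F4/80-positive cells was counted in 10 random 200× fields per section.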

Data set [19] deals with RAW264.7. Description: Inhibition of LPS-induced TNF-alpha production in mouse RAW264.7 cells at 10 uM preincubated for 30 mins prior to LPS challenge measured after 24 hrs by ELISA. Type of data set: functional. In a few lines: as §4
The subject of data set [20] is RAW264.7. Kind of data set: Inhibition of LPS-induced IL6 production in mouse RAW264.7 cells at 10 uM preincubated for 30 mins prior to LPS challenge measured after 24 hrs by ELISA. It is filed as functional. In a few lines:
as §4

In the case of `CN1CCN(c2ccc(NC(=O)c3cc4cc(NC(=O)c5ccco5)ccc4n3Cc3ccc(C(F)(F)F)cc3)cc2)CC1`, the outcome in the data set on Mus musculus [1], in the data set with Mus musculus [3], in the data set on Mus musculus [4], in the data set on Mus musculus [5], with Mus musculus [6] and in the data set on Mus musculus [9] was Active. The result in the data set on Mus musculus [10], in the data set on Mus musculus [11] and with Mus musculus [13] was Active. The Activity entry in the data set listed under Mus musculus [2], in the data set on Mus musculus [14], in the data set listed under Mus musculus [15], in the data set with Mus musculus [16] and in the data set listed under Mus musculus [17] was “Non-toxic” throughout. Moreover, the inhibition result in the data set on Mus musculus [7] and in the data set on Mus musculus [18] was “Active” each time. Besides, the IC50 is 2660 nM with RAW264.7 [8] and 2900 nM with RAW264.7 [12].
For `CCCn1c(-c2c[nH]c3ncccc23)nc2ccc(N3CCN(C)CC3)nc21`, the outcome with Mus musculus [1], with Mus musculus [4], with Mus musculus [5], in the data set with Mus musculus [6], in the data set on Mus musculus [9] and with Mus musculus [13] was Active. The inhibition at 10 µM in the data set with RAW264.7 [19] stood at 67.3%; in the data set with RAW264.7 [20], 69.5%. Besides, the outcome in the data set with Mus musculus [3] and with Mus musculus [11] was inactive. Also, the inhibition result in the data set with Mus musculus [7] and in the data set with Mus musculus [18] was “Active” in each case. Moreover, the Activity entry in the data set on Mus musculus [14] was “Non-toxic”.
`CN1CCN(c2ccc(NC(=O)c3cc4cc(NC(=O)N(C)C)ccc4n3Cc3ccc(C(F)(F)F)cc3)cc2)CC1`: the result in the data set with Mus musculus [1], in the data set on Mus musculus [3], with Mus musculus [4], with Mus musculus [5], in the data set on Mus musculus [6] and with Mus musculus [9] was Active. The result in the data set with Mus musculus [10], with Mus musculus [11] and in the data set on Mus musculus [13] was Active. Also, the Activity result in the data set listed under Mus musculus [2], with Mus musculus [14], in the data set listed under Mus musculus [15], in the data set with Mus musculus [16] and in the data set listed under Mus musculus [17] was “Non-toxic” throughout. Also, the inhibition entry in the data set on Mus musculus [7] and in the data set with Mus musculus [18] was “Active” in each case. Besides, the IC50 in the data set with RAW264.7 [8] is 2670 nM; with RAW264.7 [12] it was 1240 nM.

The inhibition is the relative decrease from the control value, in per cent. Usually IC50 stands for the concentration that inhibits the measured activity by half.
